Results reported in ChEMBL document CHEMBL3769317, “Aminothiazoles as Potent and Selective Sirt2 Inhibitors: A Structure-Activity Relationship Study” (J Med Chem, 2016).
Counter-ions that a name gives are not always drawn. The source made the active and inactive calls. The calls are words filed in the database; no cut-off is given here. Where a SMILES comes first, the peptide text is derived from it. Bridges are numbered along the chain shown (N, C = ends). The star is where a group is joined. Tfa = O=C(C(F)(F)F)*

Key:
[1] = target: T1, NAD-dependent protein deacetylase sirtuin-1 (Homo sapiens, UniProt Q96EB6); assay: Inhibition of human SIRT1 by fluorometric assay
T1 sequence (Q96EB6 whole entry): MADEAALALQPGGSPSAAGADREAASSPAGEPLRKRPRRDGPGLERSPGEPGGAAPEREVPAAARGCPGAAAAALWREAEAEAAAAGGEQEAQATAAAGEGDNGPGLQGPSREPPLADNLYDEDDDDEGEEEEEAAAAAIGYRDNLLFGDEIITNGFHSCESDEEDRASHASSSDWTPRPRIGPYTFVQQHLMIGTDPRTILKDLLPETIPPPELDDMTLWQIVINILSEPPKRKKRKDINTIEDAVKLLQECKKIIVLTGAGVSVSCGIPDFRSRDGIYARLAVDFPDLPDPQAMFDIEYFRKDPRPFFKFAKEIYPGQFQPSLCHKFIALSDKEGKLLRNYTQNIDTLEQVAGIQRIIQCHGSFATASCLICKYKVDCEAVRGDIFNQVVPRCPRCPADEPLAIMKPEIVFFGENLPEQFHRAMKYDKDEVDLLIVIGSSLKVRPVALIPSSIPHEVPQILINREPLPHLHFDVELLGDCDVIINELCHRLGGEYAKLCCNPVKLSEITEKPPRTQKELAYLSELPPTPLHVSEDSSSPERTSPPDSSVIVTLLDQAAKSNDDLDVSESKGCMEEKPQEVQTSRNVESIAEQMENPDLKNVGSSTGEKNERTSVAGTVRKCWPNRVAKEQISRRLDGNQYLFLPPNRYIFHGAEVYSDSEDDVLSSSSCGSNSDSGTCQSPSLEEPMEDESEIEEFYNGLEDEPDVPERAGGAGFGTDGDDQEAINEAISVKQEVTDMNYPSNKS
Outline: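 Fluorescence-based homogeneous assay with ZMAL (Cbz-Lys(acetyl)-AMC) substrate at 10,5 µM final and NAD+ at 500 µM final, in Tris/NaCl/KCl buffer pH 8.0 with 5% (v/v) DMSO final. Incubated 4 h at 37 °C, then stopped with trypsin/nicotinamide for 20 min at 37 °C. Read at ex 390/em 460 nm against no-inhibitor controls, at least duplicates.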

[2] = target: T2, NAD-dependent protein deacetylase sirtuin-1 (Homo sapiens) (UniProt Q96EB6); assay: Inhibition of GST-tagged human SIRT1 (133 to 747 amino acids) using ZMAL as substrate at 200 uM after 4 hrs by fluorescence-based microplate reader method
T2 sequence (whole entry): T1 sequence (Q96EB6 whole entry)

[3] = target: T3, NAD-dependent protein deacetylase sirtuin-2 (Homo sapiens) (UniProt Q8IXJ6); assay: Inhibition of N-terminal his6-tagged human SIRT2 (25 to 389 amino acids) using ZMAL as substrate at 50 uM after 4 hrs by fluorescence-based microplate reader method
T3 sequence (whole entry): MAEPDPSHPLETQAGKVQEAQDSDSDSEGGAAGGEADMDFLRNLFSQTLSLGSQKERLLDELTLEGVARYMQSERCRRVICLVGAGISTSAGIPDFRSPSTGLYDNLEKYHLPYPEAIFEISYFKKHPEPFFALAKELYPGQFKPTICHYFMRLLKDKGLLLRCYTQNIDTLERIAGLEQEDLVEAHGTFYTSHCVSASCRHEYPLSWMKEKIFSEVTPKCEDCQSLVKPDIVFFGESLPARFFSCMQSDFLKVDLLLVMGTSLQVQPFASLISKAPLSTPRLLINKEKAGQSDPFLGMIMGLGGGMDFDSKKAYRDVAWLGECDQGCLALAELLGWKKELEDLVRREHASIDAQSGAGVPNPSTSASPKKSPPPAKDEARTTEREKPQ
Outline: (§1)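 Fluorogenic deacetylation assay: hSirt1 133-747 or hSirt2 25-389 in 50 mM Tris, 137 mM NaCl, 2.7 mM KCl, pH 8.0, with NAD+ 500 µM and ZMAL (Cbz-Lys(acetyl)-AMC) 10,5 µM final, inhibitor in DMSO (5% v/v final). Control conversion kept near 15-30%. 4 h at 37 °C, then trypsin/nicotinamide stop for 20 min at 37 °C. Fluorescence read at 390/460 nm. % inhibition taken against no-inhibitor controls. At least duplicates.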

[4] = target: T3, NAD-dependent protein deacetylase sirtuin-2 (Homo sapiens); assay: Inhibition of N-terminal his6-tagged human SIRT2 (25 to 389 amino acids) using ZMAL as substrate at 500 uM after 4 hrs by fluorescence-based microplate reader method; outline: as §1
[5] = target: T3, NAD-dependent protein deacetylase sirtuin-2 (Homo sapiens); assay: Inhibition of N-terminal his6-tagged human SIRT2 (25 to 389 amino acids) using ZMAL as substrate at 10 uM after 4 hrs by fluorescence-based microplate reader method; outline: as §1
[6] = target: T3, NAD-dependent protein deacetylase sirtuin-2 (Homo sapiens); assay: Inhibition of N-terminal his6-tagged human SIRT2 (25 to 389 amino acids) using ZMAL as substrate at 250 uM after 4 hrs by fluorescence-based microplate reader method; outline: as §1
[7] = target: T4, NAD-dependent protein deacetylase sirtuin-2 (Homo sapiens, UniProt Q8IXJ6); assay: Inhibition of human SIRT2
T4 sequence (Q8IXJ6 whole entry): T3 sequence (whole entry)

[8] = target: T4, NAD-dependent protein deacetylase sirtuin-2; assay: Inhibition of N-terminal his6-tagged human SIRT2 (25 to 389 amino acids) using ZMAL as substrate after 4 hrs by fluorescence-based microplate reader method
[9] = target: T3, NAD-dependent protein deacetylase sirtuin-2 (Homo sapiens); assay: Inhibition of SIRT2 in human HeLa cells assessed as tubulin hyperacetylation at 10 uM after 1 hr by DAPI staining-based immunofluorescence microscopy relative to control; assay type: cell-based
Outline: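 HeLa cells, 0.5 x 10^4 per 12 mm coverslip, were plated overnight, then exposed for 1 h to 10 µM compound added from 10 mM DMSO stocks, with DMSO vehicle controls. The microtubule network was immunostained for acetylation and nuclei were counterstained with DAPI, followed by immunofluorescence microscopy.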

[10] = target: T3, NAD-dependent protein deacetylase sirtuin-2 (Homo sapiens); assay: Inhibition of SIRT2 in human HeLa cells assessed as tubulin acetylation at 10 uM after 1 hr by Western blotting method; assay type: cell-based
Outline: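 HeLa cells grown in high-glucose DMEM with 10% FCS and kanamycin at 37 °C, 5% CO2. 1.5 x 10^4 cells per well were plated overnight, then exposed to compound for 1 h from 10 mM DMSO stocks, with DMSO vehicle controls. Cells were lysed in reducing sample buffer and run on SDS-PAGE/PVDF. Blots were probed for acetyl-α-tubulin Lys40 (6-11B-1) and then GAPDH. Values were normalized to the mean control on the same blot.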

[11] = target: T1, NAD-dependent protein deacetylase sirtuin-1; assay: Inhibition of human SIRT1 using RHKK(Ac)-AMC as substrate preincubated for 10 mins followed by substrate addition by fluorescence assay
[12] = target: T4, NAD-dependent protein deacetylase sirtuin-2; assay: Inhibition of human SIRT2 using RHKK(Ac)-AMC as substrate preincubated for 10 mins followed by substrate addition by fluorescence assay
[13] = target: T1, NAD-dependent protein deacetylase sirtuin-1; assay: Inhibition of GST-tagged human SIRT1 (133 to 747 amino acids) using ZMAL as substrate after 4 hrs by fluorescence-based microplate reader method

inhibition [2] [%] | inhibition [3] [%] | SMILES | further results
– | – | N#C/C(=C/c1ccc(-c2cc(Cl)ccc2Cl)o1)C(=O)Nc1cccc2ncccc12 | IC50 [1]: > 40 µM
< 10 | 36 | Nc1ccccc1SCC(=O)Nc1ncc(Cc2cccc3ccccc23)s1 | –
< 10 | < 10 | O=C(CSc1ccc(Cl)cc1)Nc1ncc(Cc2cccc3ccccc23)s1 | –
23 | 35 | Cc1cc(C)nc(SCC(=O)Nc2nc(-c3ccc4ccccc4c3)cs2)n1 | –
< 10 | < 10 | CC(=O)Nc1ncc(C)s1 | –
< 10 | 48 | COc1ccc(Cc2cnc(NC(=O)CSc3nc(C)cc(C)n3)s2)cc1 | –
< 10 | 35 | Cc1cc(O)nc(SCC(=O)Nc2ncc(Cc3cccc4ccccc34)s2)n1 | –
11 | 46 | O=C(CSc1nc(-c2ccccc2)cc(-c2ccccc2)n1)Nc1ncc(Cc2ccc(Cl)cc2)s1 | –
10 | 31 | CCc1cc(CC)nc(SCC(=O)Nc2ncc(Cc3ccc(-c4ccccc4)cc3)s2)n1 | –
< 10 | 48 | CCCCCC(=O)Nc1ncc(Cc2cccc3ccccc23)s1 | inhibition [4]: 77%; inhibition [5]: < 10%
14 | 52 | Cc1cc(C)nc(SCC(=O)Nc2ncc(Cc3ccccc3C)s2)n1 | –
28 | 18 | COc1ccc(Cc2cnc(NC(=O)/C=C/c3ccco3)s2)cc1 | –
< 10 | – | Cc1cc(C)nc(SCC(=O)Nc2ncc(C)s2)n1 | inhibition [6]: 24%
< 10 | < 10 | CCc1cc(CC)nc(SCC(=O)Nc2ncc(Cc3cccc(C)c3)s2)n1 | –
– | – | CC(C)[C@@H]1NC(=O)[C@H](Cc2c[nH]cn2)NC(=O)[C@H](Cc2ccc(O)cc2)NC(=O)[C@H]([C@@H](C)O)NC(=O)[C@H](Cc2c[nH]cn2)NC(=O)[C@H](Cc2ccc(O)cc2)NC(=O)CSC[C@@H](C(N)=O)NC(=O)[C@H](Cc2ccc(O)cc2)NC(=O)[C@H](Cc2ccc(O)cc2)NC(=O)[C@H](CC(N)=O)NC(=O)[C@H]([C@@H](C)O)NC(=O)[C@H](CCCNC(=N)N)NC(=O)[C@H](CCCNC(=N)N)NC(=O)[C@H](CCCCNC(=O)C(F)(F)F)NC1=O ({CH2CO}-YHTYHVK(Tfa)RRTNYYC-NH2; thioether N-14) | IC50 [7]: 1 nM
11 | < 10 | Cc1ccccc1Cc1cnc(NC(=O)CSc2ncccn2)s1 | –
29 | – | Cc1cc(C)nc(SCC(=O)Nc2ncc(Cc3cccc4ccc(Cl)cc34)s2)n1 | IC50 [8]: 180 nM; inhibition [9]: Active; inhibition [10]: Active
18 | 40 | CCc1cc(CC)nc(SC(C)C(=O)Nc2ncc(Cc3ccc(OC)cc3)s2)n1 (racemic) | –
18 | 38 | CCc1cc(CC)nc(SCC(=O)Nc2ncc(Cc3ccc(Cl)cc3)s2)n1 | –
17 | 48 | CCc1cc(CC)nc(SCC(=O)Nc2ncc(Cc3ccc(OC)cc3)s2)n1 | –
– | – | COc1ccc2ccccc2c1Cn1cnc2sc3c(c2c1=O)CCC(NCc1cccnc1)C3 (stereo not drawn) | IC50 [11]: > 100 µM; IC50 [12]: 1450 nM
< 10 | – | Cc1cc(C)nc(SCC(=O)Nc2ncc(Cc3cccc4ccccc34)s2)n1 | IC50 [13]: > 50 µM
< 10 | < 10 | Cc1cc(C)nc(SCC(N)=O)n1 | –
< 10 | – | Cc1cc(C)nc(SC(C)C(=O)Nc2ncc(Cc3cccc4ccc(Cl)cc34)s2)n1 (racemic) | IC50 [8]: 540 nM
< 10 | 18 | Cc1cc(C)nc(SCC(=O)Nc2nnc(Cc3ccccc3)s2)n1 | –
< 10 | – | CCc1cc(CC)nc(SCC(=O)Nc2ncc(Cc3cccc4ccccc34)s2)n1 | IC50 [8]: 45600 nM
< 10 | 25 | Nc1cc(N)nc(SCC(=O)Nc2ncc(Cc3cccc4ccccc34)s2)n1 | –
< 10 | < 10 | Cc1cc(C)nc(SCC(=O)Nc2nnc(C)s2)n1 | –
< 10 | 20 | Cc1cc(C)nc(SCC(=O)Nc2nnc(-c3ccccc3)s2)n1 | –
< 10 | < 10 | CC(=O)Nc1ncc(Cc2cccc3ccccc23)s1 | inhibition [4]: 84%
